# Screening data: PubChem, Broad Institute
# PGC1a acetyl inh – modulators of PGC1a acetylation. U2OS PGC1a acetylation, AlphaScreen anti-acetyl-lysine; with virally co-expressed GCN5 acetyltransferase. inhibition, % at 15.6 µM. actives 0.17% (n = 350,000). AID 651687;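 active = every replicate shows inhibition of at least 40%; inconclusive = mean inhibition at least 40% but some replicate below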;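 note: 0% = neutral control wells and 100% = positive control wells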
# rRNA inh HTS – inhibitors of bacterial rRNA selective over humanized ribosomes. E. coli WT GFP vs humanized-ribosome RFP mutants, fluorescence, 24 h; hits give low values; DMSO median 0, no signal -100. GFP signal change (wild-type ribosome), % (concentration not given with the values). actives 1.6% (n = 350,000);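 active = significant combined selectivity score with lowered wild-type GFP, culture density cut under 30%, mutant RFP and density less affected; inactive = any of these conditions unmet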
# ERAP1 HTS inh – blocks human ERAP1 aminopeptidase activity; Q9NZ08; recombinant ERAP1, Leu-AMC fluorescence, 60 min; inhibition, % at 10.7 µM; actives 0.15% (n = 340,000); AID 652197;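 active = mean replicate inhibition of at least 30%, or all replicates individually reaching that 30% level; inactive = mean below 30% and not every replicate reaching it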;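 note: 0% = neutral control wells and 100% = L-leucinethiol positive control wells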
# Cneo AK release – causes C. neoformans cell lysis; lysis activity, % at 15 µM; actives 0.2% (n = 360,000); AID 651654; adenylate kinase release luminescence, 4 h; normalised: neutral wells 0, clomiphene wells 100;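 active = mean lysis activity across replicates of at least 80%, whatever share of replicates individually reach that level; inactive = mean lysis activity below 80%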
#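 read-out = cell lysis signal | test system = log-phase Cryptococcus neoformans yeast cells | input = cells at 5 × 10^6 per mL | medium = fresh YPD growth medium | signal = luminescent adenylate kinase detection reagent | timing = 4 h at 37 °C static, read 1 h later | dosing = single dose | controls = Clomiphene as positive lysis control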
# HIV Env fusion – blocks HIV Env-driven cell-cell fusion | HeLa-JRFL Env/CEM21 cell fusion, luciferase | inhibition, % at 12.3 µM | actives 1.1% (n = 360,000) | AID 651610;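 active = mean replicate inhibition score of at least 50 and every replicate individually at or above 50; inconclusive = only one of the two criteria met; inactive = mean below 50 and not all replicates reaching 50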;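 note: 0% = plate neutral controls and 100% = maraviroc near 300 nM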
# FGF22 binding – binders of recombinant human FGF22 by thermal shift. actives 1.5% (n = 340,000). activity (Tm shift, normalised), % at 9.99 µM. SYPRO orange fluorescence; percent of sucrose octasulfate shift, DMSO zero. Q9HCT0;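 active = mean Tm shift, scaled 0 neutral to 100 positive control, at about 1.3% or above, every replicate too, limit read from the data; inconclusive = no clear call, values can overlap the other calls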
# Target sequence (Q9HCT0 whole entry, looked up): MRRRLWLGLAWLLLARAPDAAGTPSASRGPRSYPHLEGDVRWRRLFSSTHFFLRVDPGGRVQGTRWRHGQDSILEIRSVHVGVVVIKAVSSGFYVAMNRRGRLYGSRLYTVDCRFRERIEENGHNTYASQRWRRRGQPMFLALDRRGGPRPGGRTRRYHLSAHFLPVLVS
# Starred values were filed as active, the others as inactive; ? = inconclusive; . = no result given; [ ] = another dose, or the depositor's remark. This is a sample that favours compounds with a hit; in the whole collection about 3.5% have one here.
SMILES,PGC1a acetyl inh,rRNA inh HTS,ERAP1 HTS inh,Cneo AK release,HIV Env fusion,FGF22 binding
O=C(CSc1nc(-c2ccccc2)nc2ccc(F)cc12)Nc1ccc(C(=O)O)cc1,-3,.,4,.,2,6.0*
N#Cc1c(N)nc2c(c1N)CC(=O)N2c1ccc(Cl)cc1,1,-31*,-7,0,.,0
O=C(N[C@@H]1CC[C@H](CCn2cc(C3(O)CCCC3)nn2)O[C@@H]1CO)C1CCCCC1,-1,0,-6,1,-5[16.7 µM],0
N/C(Cc1ccc([N+](=O)[O-])cc1)=N\OC(=O)c1ccccc1F,-10,15,2,-16,-18,0
O=C(CCc1ccccc1)OCC(=O)c1ccc(Br)cc1,-7,4,-1,.,-7,43*
COc1ccccc1-c1ccc(SCC(=O)NCc2ccc3c(c2)OCO3)nn1,-8,-25,6,.,12,0
COCC(=O)N1CC2(C1)CN(Cc1cccc(OC)c1)[C@@H](CO)c1c2c2ccc(OC)cc2n1C,-5,0,.,.,.,0
CCOC(=O)c1c(NC(=O)c2c(Br)cnn2C)c(C#N)nn1-c1ccccc1,-3,-29*,-6,7,.,0
CC1(Cc2ccccc2OC(F)(F)F)C(=O)Nc2ccc(-c3ccsc3)cc21 (stereo unspecified),-16,1,-3,-2,71*,0
COC(=O)c1c(NC(=O)CCCC(=O)O)sc(C)c1C,2,.,.,0,.,.
COc1cc(CCCN2CCNC[C@@H]2c2ccccc2)cc(OC)c1OC,.,8,.,-3,-15,0
C[C@@H]1CCCCO[C@@H](CN(C)C(=O)NC2CCCCC2)[C@H](C)CN([C@@H](C)CO)C(=O)c2cc(NS(=O)(=O)c3cn(C)cn3)ccc2O1,.,-1,-1,101*,32[16.7 µM],0
COc1ccc(-n2cccc2/C=C2\C(=N)N3N=C(C(C)C)SC3=NC2=O)cc1,.,-40,0,.,3,0
O=C(CN1CCC(NC(=O)c2ccccc2F)CC1)Nc1ccc2c(c1)OCCO2,-7,.,-7,1,-132,43*
COc1ccc(N2CCN(C(=O)c3oc4ccccc4c3C)CC2)cc1,-21,-38*,-2,.,11,0
COc1ccc(S(=O)(=O)N(C)C[C@@H]2OCCCC[C@@H](C)Oc3ccc(NC(=O)Nc4cccc5ccccc45)cc3C(=O)N([C@@H](C)CO)C[C@H]2C)cc1,-18,-4,-6,1,-13[16.7 µM],1.3*
Cc1cc(C)cc(N(CCC#N)C(=O)COC(=O)CCc2c[nH]c3ccccc23)c1,4,-21,-2,0,9,0
COc1cc(SC)ccc1C(=O)Nc1cccc(S(=O)(=O)NC2=NCCCCC2)c1,-11,-9,2,-7,-18,0
COc1ccc(C(=O)CC(=O)c2ccccc2O)cc1OC,2,-24,-1,.,9,56*
CC(/C=N\NC(=O)Cn1c(C)nc2ccccc21)=C\c1ccccc1,-19,.,.,1,86*,.
COc1cccc(CN(C)C(=O)c2cccc(S(=O)(=O)N3CCN(Cc4ccccc4)CC3)c2)c1OC,.,-8,0,-5,.,0
c1cnc2ccc(C(c3nnnn3C3CCCCC3)N3CCCCC3)cc2c1 (stereo unspecified),-42,.,.,6,105*,.
COC(=O)Cc1ccc(N(Cc2ccccc2F)S(=O)(=O)c2ccc(C)cc2)cc1,.,-2,-1,.,14,0
COc1ccc(OC)c(C=C2CCc3ccccc3C2=O)c1,-17,-25,12,2,4,0
COc1ccc(CN2CCN(Cc3ccc(C(F)(F)F)cc3)CC2)c(OC)c1,29,-7,-1,-3,7,0
SMILES,PGC1a acetyl inh,rRNA inh HTS,ERAP1 HTS inh,Cneo AK release,HIV Env fusion,FGF22 binding
O=C1C(c2ccccc2)c2ccccc2N1Cc1ccccc1 (stereo unspecified),8,-20*,2,0,17,.
COCCn1c(=N)c(C(=O)NCc2ccco2)cc2c(=O)n3cc(C)ccc3nc21,.,10,66*,0,-10,0
O=C(Cn1cc2c(n1)CCCCC2)NC1CCN(Cc2ccccc2)CC1,.,7,-2,-3,20,43*
COc1cc(/C=C(/C#N)c2nc(-c3cc4ccccc4oc3=O)cs2)cc([N+](=O)[O-])c1O,.,12,5,.,5,0
CCOC(=O)Cc1csc(NC(=O)CCSc2ccccc2)n1,-6,-21*,1,-1,8,2.5*
C[C@H]1CN([C@@H](C)CO)C(=O)c2cccc(NS(=O)(=O)c3ccc(F)cc3)c2O[C@@H]1CN(C)Cc1ccccc1,-12,1,-3,59,-30[16.7 µM],0
O=C(COC(=O)c1ccccc1C(=O)c1ccccc1)NCCc1ccccc1,4,-26,3,.,10,0
c1ccc(N2CCN(c3nc(-c4cccs4)nc4ccccc34)CC2)cc1,.,.,-2,.,-59,43*
CC1CCCCN1C(=O)Nc1cccc(C(F)(F)F)c1 (stereo unspecified),.,15,-2,.,-7,0
O=C(O)c1cc2c(o1)CCC/C2=N\O,-4,22,2,5,.,0
CCCCN(C)C(=O)CCC(=O)Nc1ccc2nc(N3CCN(C)CC3)cc(C)c2c1,5,-1,-1,1,7,0
Cc1cn(C2OC(COC(=O)c3ccccc3)C(O)C2Cl)c(=O)[nH]c1=O (stereo unspecified),3,4,-3,1,13,43*
C=C1CCN([C@@H](Cc2ccccc2)C(=O)NCCC(C)C)S(=O)(=O)c2ccccc21,-10,-7,.,0,84*,0
O=C(C1CCCC1)N1C[C@H]2[C@@H](c3ccccc31)[C@@H](CO)N2C(=O)c1ccccc1,-12,1,-1,-2,.,0
O=C(Cc1ccc(N2CCNC2=O)cc1)N1CCCC(Nc2cccc(F)c2)C1 (stereo unspecified),7,16,3,1,-260,0
Cc1cccc(Nc2nnc(SCC(=O)NC(=O)Nc3ccc4c(c3)OCCO4)s2)c1,-6,16,-3,-5,10,0
O=C(OCc1ccccc1)N1CCC2CC1c1cc(-c3ccc(F)cc3)ccc12 (stereo unspecified),63*,1,5,1,8,0
COc1ccc(-c2nnn(Cc3ccccc3F)n2)cc1,-4,.,.,.,.,.
CC(C)CC(=O)/C(=C\c1ccc(Cl)cc1Cl)n1cncn1,60*,.,.,7,.,.
Cc1sc2ncnc(Sc3ccccc3C(=O)O)c2c1C,-3,-24*,-1,.,4,0
Cc1cc(Br)ccc1SCC(=O)N1CCN(S(=O)(=O)c2ccccc2)CC1,.,7,0,2,-2,0
CCOC(=O)c1c(C)[nH]c(C)c1C(=O)COC(=O)[C@@H](NC(=O)c1ccccc1OCC)C(C)C,-15,.,.,1,102*,.
CCCCC(=O)NC(Nc1ccc(C)cn1)(C(=O)OCC)C(F)(F)F (stereo unspecified),-22,.,.,0,.,.
COCCN(CCOC)c1nc(-c2ccc(C)cc2)nc2ccccc12,8,-23,1,-3,6,0
CCOC(=O)c1c(CSC(=N)N)n(-c2ccc(C)cc2)c2cc(Br)c(OC(C)=O)cc12,-31,.,.,3,-41,.
